Measurements taken from ChEMBL document CHEMBL1153096, “Properly substituted 1,4-dioxane nucleus favours the selective M3 muscarinic receptor activation” (Bioorg Med Chem, 2009).
The source made the active and inactive calls. The rule behind the calls is not given here.

Key:
[1] = target: T1, Muscarinic acetylcholine receptor M1 (Homo sapiens, UniProt P11229); experiment: Displacement of [3H]NMS from human muscarinic M1 receptor expressed in CHO cells by microplate scintillation counting; assay type: cell-based
T1 sequence (P11229 whole entry): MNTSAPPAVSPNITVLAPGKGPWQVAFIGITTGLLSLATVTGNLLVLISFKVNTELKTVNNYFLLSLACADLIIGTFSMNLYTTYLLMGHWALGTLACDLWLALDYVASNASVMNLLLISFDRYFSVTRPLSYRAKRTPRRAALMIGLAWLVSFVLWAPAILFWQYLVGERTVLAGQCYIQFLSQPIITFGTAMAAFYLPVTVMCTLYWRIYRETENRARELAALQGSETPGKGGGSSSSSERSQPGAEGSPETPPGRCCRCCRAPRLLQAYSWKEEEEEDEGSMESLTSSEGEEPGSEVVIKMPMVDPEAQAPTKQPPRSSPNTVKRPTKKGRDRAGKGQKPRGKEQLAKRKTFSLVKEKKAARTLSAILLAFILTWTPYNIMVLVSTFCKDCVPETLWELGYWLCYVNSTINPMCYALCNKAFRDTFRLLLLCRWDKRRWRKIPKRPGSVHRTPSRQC

[2] = target: T2, Muscarinic acetylcholine receptor M2 (Homo sapiens, UniProt P08172); experiment: Displacement of [3H]NMS from human muscarinic M2 receptor expressed in CHO cells by microplate scintillation counting; assay type: cell-based
T2 sequence (P08172 whole entry): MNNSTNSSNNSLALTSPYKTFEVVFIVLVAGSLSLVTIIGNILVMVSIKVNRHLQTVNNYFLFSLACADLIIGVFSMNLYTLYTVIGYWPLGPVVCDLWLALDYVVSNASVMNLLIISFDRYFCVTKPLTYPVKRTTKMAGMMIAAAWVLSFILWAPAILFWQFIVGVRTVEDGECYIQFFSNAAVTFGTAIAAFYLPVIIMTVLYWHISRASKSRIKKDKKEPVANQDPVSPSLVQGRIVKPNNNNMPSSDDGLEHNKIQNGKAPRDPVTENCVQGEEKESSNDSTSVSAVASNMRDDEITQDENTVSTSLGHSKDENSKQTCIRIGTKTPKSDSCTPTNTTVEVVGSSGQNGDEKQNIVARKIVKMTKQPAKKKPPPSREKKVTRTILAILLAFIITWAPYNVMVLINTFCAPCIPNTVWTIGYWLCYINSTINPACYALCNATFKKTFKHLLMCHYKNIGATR

[3] = target: Muscarinic acetylcholine receptor M3 (Homo sapiens, UniProt P20309); experiment: Displacement of [3H]NMS from human muscarinic M3 receptor expressed in CHO cells by microplate scintillation counting; assay type: cell-based
[4] = target: T3, Muscarinic acetylcholine receptor M4 (Homo sapiens, UniProt P08173); experiment: Displacement of [3H]NMS from human muscarinic M4 receptor expressed in CHO cells by microplate scintillation counting; assay type: cell-based
T3 sequence (P08173 whole entry): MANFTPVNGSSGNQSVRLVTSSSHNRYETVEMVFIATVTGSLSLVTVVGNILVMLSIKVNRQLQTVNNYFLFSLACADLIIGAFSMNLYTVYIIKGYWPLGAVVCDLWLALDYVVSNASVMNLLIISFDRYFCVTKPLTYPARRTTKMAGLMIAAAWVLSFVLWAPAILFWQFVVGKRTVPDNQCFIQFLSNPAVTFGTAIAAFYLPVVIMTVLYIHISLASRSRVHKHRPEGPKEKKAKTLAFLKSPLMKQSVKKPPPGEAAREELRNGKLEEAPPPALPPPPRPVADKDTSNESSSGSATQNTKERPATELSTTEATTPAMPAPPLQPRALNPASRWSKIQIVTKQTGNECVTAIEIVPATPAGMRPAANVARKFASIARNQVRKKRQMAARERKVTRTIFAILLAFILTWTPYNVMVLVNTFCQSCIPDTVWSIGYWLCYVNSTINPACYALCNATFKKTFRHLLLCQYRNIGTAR

[5] = target: T4, Muscarinic acetylcholine receptor M5 (Homo sapiens, UniProt P08912); experiment: Displacement of [3H]NMS from human muscarinic M5 receptor expressed in CHO cells by microplate scintillation counting; assay type: cell-based
T4 sequence (P08912 whole entry): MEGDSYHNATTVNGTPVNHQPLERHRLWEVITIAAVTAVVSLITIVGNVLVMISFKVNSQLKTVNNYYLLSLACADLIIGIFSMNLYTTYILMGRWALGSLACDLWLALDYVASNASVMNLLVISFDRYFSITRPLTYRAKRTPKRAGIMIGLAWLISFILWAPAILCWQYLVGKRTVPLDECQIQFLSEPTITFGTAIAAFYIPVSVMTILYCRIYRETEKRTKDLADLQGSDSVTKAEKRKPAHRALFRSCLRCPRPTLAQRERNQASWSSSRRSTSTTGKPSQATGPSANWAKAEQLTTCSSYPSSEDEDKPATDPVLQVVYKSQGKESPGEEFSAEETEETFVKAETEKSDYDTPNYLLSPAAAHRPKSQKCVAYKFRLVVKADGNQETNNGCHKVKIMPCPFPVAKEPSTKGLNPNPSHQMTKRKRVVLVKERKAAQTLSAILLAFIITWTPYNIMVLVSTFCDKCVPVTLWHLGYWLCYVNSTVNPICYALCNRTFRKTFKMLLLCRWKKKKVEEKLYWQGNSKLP

Oryctolagus cuniculus [6] = species: Oryctolagus cuniculus; experiment: Agonist activity at muscarinic M1 receptor in New Zealand White rabbit vas deferens assessed as inhibition of electrically-stimulated muscle contraction; assay type: functional
Outline: (§1)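 Prostatic portion of male-free-listed New Zealand white rabbit (3.0-3.5 kg, fasted 24 h) vas deferens in modified Krebs, 31 °C, 95% O2-5% CO2; 45 min stabilisation, field stimulation 2 Hz, 5 ms, 5 V; isometric recording. Cumulative concentration-response curves; pD2 by linear regression; intrinsic activity as fraction of McN-A-343 maximum; means ± SEM of four to six experiments.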

[7] = target: Muscarinic acetylcholine receptor M3 (Cavia porcellus) (UniProt Q8VH26); experiment: Intrinsic activity at muscarinic M3 receptor in guinea pig ileum assessed as inhibition of electrically-stimulated muscle contraction relative to bathanecol; assay type: tissue-based
Outline: (§2)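 Male guinea pig (250-350 g, fasted 24 h) ileal segments 2-3 cm, 1.0 g tension, 37 °C, Krebs-Henseleit with carbogen; 45 min equilibration, isometric contractions. Cumulative agonist concentration-response curves; pD2 by linear regression; intrinsic activity relative to bethanechol maximum; means ± SEM of four to six experiments.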

Cavia porcellus [8] = species: Cavia porcellus; experiment: Intrinsic activity at muscarinic M2 receptor in guinea pig atrium assessed as inhibition of electrically-stimulated muscle contraction relative to bathanecol; assay type: tissue-based; conditions: Cardiac atrium
[9] = Agonist activity at muscarinic M2 receptor in guinea pig atrium assessed as inhibition of electrically-stimulated muscle contraction; assay type: functional, Cavia porcellus, Cardiac atrium
[10] = target: Muscarinic acetylcholine receptor M3 (Cavia porcellus) (UniProt Q8VH26); experiment: Agonist activity at muscarinic M3 receptor in guinea pig ileum assessed as inhibition of electrically-stimulated muscle contraction; assay type: functional, tissue-based; outline: as §2
Cavia porcellus [11] = species: Cavia porcellus; experiment: Intrinsic activity at muscarinic M4 receptor in guinea pig lung assessed as inhibition of electrically-stimulated muscle contraction relative to bathanecol
Outline: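 Male guinea pig peripheral lung strips (15 × 2 × 2 mm) from lower lobe, 0.3 g resting tension, 37 °C, Krebs-Henseleit with carbogen; 45 min equilibration, isometric contractions. Cumulative agonist concentration-response curves; pD2 by linear regression; intrinsic activity relative to bethanechol maximum; means ± SEM of four to six experiments.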

[12] = Agonist activity at muscarinic M4 receptor in guinea pig lung assessed as inhibition of electrically-stimulated muscle contraction; assay type: functional, Cavia porcellus
Oryctolagus cuniculus [13] = species: Oryctolagus cuniculus; experiment: Antagonist activity at muscarinic M1 receptor in New Zealand White rabbit vas deferens assessed as effect on muscle contraction up to 30 uM; assay type: functional, tissue-based
Cavia porcellus [14] = species: Cavia porcellus; experiment: Selectivity ratio of pD2 for guinea pig muscarinic M3 receptor to pD2 for guinea pig muscarinic M2 receptor
[15] = Selectivity ratio of pD2 for guinea pig muscarinic M3 receptor to pD2 for rabbit M1 receptor
Cavia porcellus [16] = species: Cavia porcellus; experiment: Selectivity ratio of pD2 for guinea pig muscarinic M3 receptor to pD2 for guinea pig muscarinic M4 receptor
[17] = Antagonist activity at muscarinic M4 receptor in guinea pig lung assessed as effect on muscle contraction; assay type: functional, Cavia porcellus
Oryctolagus cuniculus [18] = species: Oryctolagus cuniculus; experiment: Intrinsic activity at muscarinic M1 receptor in New Zealand White rabbit vas deferens assessed as inhibition of electrically-stimulated muscle contraction relative to McN-A-343; assay type: tissue-based; outline: as §1
[19] = Antagonist activity at muscarinic M1 receptor in New Zealand White rabbit vas deferens assessed as effect on muscle contraction; assay type: functional, Oryctolagus cuniculus
Cavia porcellus [20] = species: Cavia porcellus; experiment: Antagonist activity at muscarinic M4 receptor in guinea pig lung assessed as effect on muscle contraction up to 10 uM; assay type: functional

Sequence of Muscarinic acetylcholine receptor M3 (P20309 whole entry): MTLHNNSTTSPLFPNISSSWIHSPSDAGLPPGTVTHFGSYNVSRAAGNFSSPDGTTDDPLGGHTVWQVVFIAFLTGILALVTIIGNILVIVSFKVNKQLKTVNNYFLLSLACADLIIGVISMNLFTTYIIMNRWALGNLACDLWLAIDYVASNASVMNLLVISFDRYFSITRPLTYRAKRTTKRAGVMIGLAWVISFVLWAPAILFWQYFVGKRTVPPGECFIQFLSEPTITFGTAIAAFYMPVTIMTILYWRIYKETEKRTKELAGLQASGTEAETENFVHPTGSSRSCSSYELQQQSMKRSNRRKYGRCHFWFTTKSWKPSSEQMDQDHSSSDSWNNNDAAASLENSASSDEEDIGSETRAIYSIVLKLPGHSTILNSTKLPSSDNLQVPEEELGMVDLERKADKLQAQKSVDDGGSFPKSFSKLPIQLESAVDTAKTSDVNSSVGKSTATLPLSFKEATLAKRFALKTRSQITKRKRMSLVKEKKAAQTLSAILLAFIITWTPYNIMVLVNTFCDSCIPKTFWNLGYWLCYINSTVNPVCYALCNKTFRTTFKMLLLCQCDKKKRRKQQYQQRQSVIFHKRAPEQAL
Sequence of Muscarinic acetylcholine receptor M3 (Cavia porcellus) (Q8VH26 1-587): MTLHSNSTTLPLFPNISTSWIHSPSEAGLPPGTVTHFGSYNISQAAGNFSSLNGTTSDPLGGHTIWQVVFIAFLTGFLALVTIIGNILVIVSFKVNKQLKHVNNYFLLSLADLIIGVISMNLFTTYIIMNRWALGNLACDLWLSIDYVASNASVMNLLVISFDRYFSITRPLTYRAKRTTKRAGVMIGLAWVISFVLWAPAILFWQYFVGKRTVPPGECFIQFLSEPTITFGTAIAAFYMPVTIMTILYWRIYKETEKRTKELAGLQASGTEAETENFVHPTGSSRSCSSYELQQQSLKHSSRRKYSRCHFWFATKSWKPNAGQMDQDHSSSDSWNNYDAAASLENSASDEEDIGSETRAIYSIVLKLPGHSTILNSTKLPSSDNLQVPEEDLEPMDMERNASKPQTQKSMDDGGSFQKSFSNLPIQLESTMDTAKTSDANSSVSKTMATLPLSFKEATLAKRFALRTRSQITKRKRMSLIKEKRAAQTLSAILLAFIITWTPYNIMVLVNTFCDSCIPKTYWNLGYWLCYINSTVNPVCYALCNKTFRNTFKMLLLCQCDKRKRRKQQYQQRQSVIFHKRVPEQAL

| Compound | Ki [1] [µM] | Ki [2] [µM] | Ki [3] [µM] | Ki [4] [µM] | Ki [5] [µM] | pD2 (Oryctolagus cuniculus [6]) | Intrinsic activity [7] | Intrinsic activity (Cavia porcellus [8]) | pD2 [9] | pD2 [10] | Intrinsic activity (Cavia porcellus [11]) | pD2 [12] | pKb (Oryctolagus cuniculus [13]) | Selectivity ratio (Cavia porcellus [14]) | Selectivity ratio [15] | Selectivity ratio (Cavia porcellus [16]) | pKb [17] | Intrinsic activity (Oryctolagus cuniculus [18]) | pKb [19] | pKb (Cavia porcellus [20]) |
| --- | --- | --- | --- | --- | --- | --- | --- | --- | --- | --- | --- | --- | --- | --- | --- | --- | --- | --- | --- | --- |
| CC1(C)COC[C@@H](C[N+](C)(C)C)O1.[I-] | 47.9 | 18.2 | 21.4 | 44.7 | 28.2 | inactive | 1.16 | 0.73 | 5.03 | 6.94 | 0.18 | 4.85 | inactive | 81 | > 275 | 123 | – | – | – | – |
| C[C@H]1OC[C@@H](C[N+](C)(C)C)OC1(C)C.[I-] (relative stereo) | 20 | 27.5 | 16.2 | 25.7 | 32.4 | inactive | 0.47 | – | – | 5.25 | 0 | – | inactive | – | – | – | 5.15 | – | – | – |
| C[C@@H]1O[C@H](C[N+](C)(C)C)COC1(C)C.[I-] (relative stereo) | 67.6 | 60.3 | 32.4 | 57.5 | 52.5 | – | 0.47 | 0.33 | 4.92 | 5.12 | – | – | – | – | – | – | – | 0 | 4.61 | inactive |
